{"source": "ChEMBL document CHEMBL3526154", "about": "“Metabolism, pharmacokinetics, tissue distribution, and stability studies of the prodrug analog of an anti-hepatitis B virus dinucleoside phosphorothioate” (Drug Metab Dispos, 2012)", "tested_on": "Nucleic Acid", "experiment": "Ratio of drug level in liver to plasma in female Sprague-Dawley rat at 10 mg/kg, iv administered as bolus dose measured after 1 hr by liquid scintillation counting analysis", "format": "ADME, organism-based", "parameters": "dose 10 mg/kg, route intravenous", "settings": "other tissue", "procedure,_shortened": "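Rats received a single iv bolus of the [35S]-labelled prodrug via tail vein in 25% PEG 400/75% saline, 5 ml/kg. Liver (solubilised homogenate) and plasma (EDTA blood, retro-orbital, just before necropsy) were taken at 1, 4 and 24 h and counted by liquid scintillation. The liver/plasma concentration ratio is the mean at each time point, from nine male and nine female rats.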", "data": [{"compound": "CO[C@@H]1[C@H](OP(=O)(OC[C@H]2O[C@@H](n3cnc4c(N)ncnc43)C[C@@H]2O)[35S]COC(=O)OC(C)C)[C@@H](CO)O[C@H]1n1ccc(=O)[nH]c1=O", "note": "(stereo partly specified)", "values": [{"measurement": "Ratio", "result": 3.89}]}]}
